Converted amounts (≈) assume the structure as drawn.
Columns and labels:
[1] = Toxicity was determined as presence of micronucleated reticulocytes (MNRET) in blood at 24 and 48 hr after 100 mg/kg dose administered intravenously to 5-week old male mice; negative.; format: organism-based; set-up: dose 100 mg/kg, route intravenous; conditions: mouse, in vivo, iv
[2] = tested on: Pseudomonas aeruginosa; experiment: Antibacterial activity was determined against Pseudomonas aeruginosa PAO1 strain after incubation at 37 degrees C for 18 h; format: functional
[3] = tested on: Staphylococcus epidermidis; experiment: Antibacterial activity was determined against Staphylococcus epidermis 56500 strain after incubation at 37 degrees C for 18 h; format: functional
[4] = Mortality was determined after 100 mg/kg dose administered intravenously to 5-week old male mice at a speed of 0.2 mL/min counted on day 7 for total 5 mice; format: ADME, organism-based; set-up: dose 100 mg/kg, route intravenous; conditions: mouse, in vivo, iv
Procedure, shortened: (§1)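 Male Slc:ddY mice, 5 weeks old. Compound dissolved in 0.1 N NaOH in saline at varied concentrations and given as a single IV injection at 0.2 mL/min, total volume 10 mL/kg body weight. Deaths counted on day 7 and reported as dead/tested.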

[5] = tested on: Streptococcus pneumoniae; experiment: Antibacterial activity was determined against Streptococcus pneumoniae J-24 strain after incubation at 37 degrees C for 18 h; format: functional
[6] = tested on: Escherichia coli; experiment: Antibacterial activity was determined against Escherichia coli NIHJ strain after incubation at 37 degrees C for 18 h; format: functional
[7] = tested on: Staphylococcus aureus; experiment: Antibacterial activity was determined against Staphylococcus aureus FDA 209-P strain after incubation at 37 degrees C for 18 h; format: functional
[8] = Mortality was determined after 150 mg/kg dose administered intravenously to 5-week old male mice at a speed of 0.2 mL/min counted on day 7 for total 2 mice; format: ADME, organism-based; set-up: dose 150 mg/kg, route intravenous; conditions: mouse, in vivo, iv; procedure, shortened: as §1
[9] = tested on: Streptococcus mitis; experiment: Antibacterial activity was determined against Streptococcus mitis IID685 strain after incubation at 37 degrees C for 18 h; format: functional
[10] = tested on: Klebsiella pneumoniae; experiment: Antibacterial activity was determined against Klebsiella pneumoniae type II strain after incubation at 37 degrees C for 18 h; format: functional
[11] = tested on: Enterococcus faecalis; experiment: Antibacterial activity was determined against Enterococcus faecalis ATCC 19433 strain after incubation at 37 degrees C for 18 h; format: functional; conditions: ATCC 19433, 18 h
[12] = tested on: Streptococcus pyogenes; experiment: Antibacterial activity was determined against Streptococcus pyogenes G-36 strain after incubation at 37 degrees C for 18 h; format: functional
[13] = Solubility was determined in water; format: physicochemical
[14] = Toxicity was determined as presence of micronucleated reticulocytes (MNRET) in blood at 24 and 48 hr after 100 mg/kg dose administered intravenously to 5-week old male mice; positive.; format: organism-based; set-up: dose 100 mg/kg, route intravenous; conditions: mouse, in vivo, iv
[15] = Total concentration in liver was determined after 6 hr of intravenous administration to rats (n=4) at dose of 20 mg/kg; format: ADME, organism-based; set-up: time < 6 hr, dose 20 mg/kg, route intravenous; conditions: rat
[16] = Half life in kidney was determined after intravenous administration to rats (n=4) at dose of 20 mg/kg; format: ADME, organism-based; set-up: dose 20 mg/kg, route intravenous; conditions: rat
[17] = tested on: Enterococcus sp.; experiment: Antibacterial activity was determined against clinically isolated vancomycin-B resistant enterococci (VRE) strains (10 strains); format: functional
[18] = Half life in liver was determined after intravenous administration to rats (n=4) at dose of 20 mg/kg; format: ADME, organism-based; set-up: dose 20 mg/kg, route intravenous; conditions: rat
[19] = Liver concentration was determined after 5 min. of intravenous administration to rats (n=4) at dose of 20 mg/kg; format: ADME, organism-based; set-up: dose 20 mg/kg, route intravenous; conditions: rat
[20] = tested on: Streptococcus pneumoniae; experiment: Antibacterial activity was determined against clinically isolated penicillin resistant Streptococcus pneumoniae (PRSP) strains (50 strains); format: functional
[21] = Kidney concentration was determined after 5 min. of intravenous administration to rats (n=4) at dose of 20 mg/kg; format: ADME, organism-based; set-up: dose 20 mg/kg, route intravenous; conditions: rat
[22] = Ratio of total concentration in liver to that of serum after 6 hr of intravenous administration to rats (n=4) at dose of 20 mg/kg; format: ADME, organism-based; set-up: dose 20 mg/kg, route intravenous; conditions: rat
[23] = Ratio of total concentration in kidney to that of serum after 6 hr of intravenous administration to rats (n=4) at dose of 20 mg/kg; format: ADME, organism-based; set-up: dose 20 mg/kg, route intravenous; conditions: rat
[24] = Ratio of total concentration in lung to that of serum after 6 hr of intravenous administration to rats (n=4) at dose of 20 mg/kg; format: ADME, organism-based; set-up: dose 20 mg/kg, route intravenous; conditions: rat
[25] = tested on: Rattus norvegicus; experiment: Ratio of total concentration in serum to that of serum after 6 hr of intravenous administration to rats (n=4) at dose of 20 mg/kg; format: ADME, organism-based; set-up: dose 20 mg/kg, route intravenous; conditions: in vivo
[26] = Half life in serum was determined after intravenous administration to rats (n=4) at dose of 20 mg/kg; format: ADME, organism-based; set-up: dose 20 mg/kg, route intravenous; conditions: rat
[27] = Toxicity was determined as presence of micronucleated reticulocytes (MNRET) in blood at 24 and 48 h after 150 mg/kg dose administered intravenously to 5-week old male mice; negative.; format: organism-based; set-up: dose 150 mg/kg, route intravenous; conditions: mouse, in vivo, iv
[28] = Half life in lung was determined after intravenous administration to rats (n=4) at dose of 20 mg/kg; format: ADME, organism-based; set-up: dose 20 mg/kg, route intravenous; conditions: rat
[29] = Total concentration in kidney was determined after 6 hr of intravenous administration to rats (n=4) at dose of 20 mg/kg; format: ADME, organism-based; set-up: time < 6 hr, dose 20 mg/kg, route intravenous; conditions: rat
[30] = Mortality was determined after 150 mg/kg dose administered intravenously to 5-week old male mice at a speed of 0.2 mL/min counted on day 7 for total 5 mice; format: ADME, organism-based; set-up: dose 150 mg/kg, route intravenous; conditions: mouse, in vivo, iv; procedure, shortened: as §1
[31] = Lung concentration was determined after 5 min. of intravenous administration to rats (n=4) at dose of 20 mg/kg; format: ADME, organism-based; set-up: dose 20 mg/kg, route intravenous; conditions: rat
[32] = Total concentration in lung was determined after 6 hr of intravenous administration to rats (n=4) at dose of 20 mg/kg; format: ADME, organism-based; set-up: time < 6 hr, dose 20 mg/kg, route intravenous; conditions: rat
[33] = Total concentration in serum was determined after 6 hr of intravenous administration to rats (n=4) at dose of 20 mg/kg; format: ADME, organism-based; set-up: time < 6 hr, dose 20 mg/kg, route intravenous; conditions: rat
[34] = tested on: Enterococcus sp.; experiment: Antibacterial activity was determined against clinically isolated vancomycin-A resistant enterococci (VRE) strains (33 strains); format: functional
[35] = Serum concentration was determined after 5 min. of intravenous administration to rats (n=4) at dose of 20 mg/kg; format: ADME, organism-based; set-up: dose 20 mg/kg, route intravenous; conditions: rat
[36] = tested on: Staphylococcus aureus; experiment: Antibacterial activity was determined against clinically isolated Levofloxacin-methicillin resistant Staphylococcus aureus (LVFX-r MRSA) strains (74 strains); format: functional
[37] = Toxicity was determined as presence of micronucleated reticulocytes (MNRET) in blood at 24 and 48 hr after 50 mg/kg dose administered intravenously to 5-week old male mice.; conditions: mouse, in vivo, iv
[38] = Mortality was determined after 50 mg/kg dose administered intravenously to 5-week old male mice at a speed of 0.2 mL/min counted on day 7 for total 5 mice; format: ADME, organism-based; set-up: dose 50 mg/kg, route intravenous; conditions: mouse, in vivo, iv; procedure, shortened: as §1
[39] = Mortality was determined after 100 mg/kg dose administered intravenously to 5-week old male mice at a speed of 0.2 mL/min counted on day 7 for total 2 mice; format: ADME, organism-based; set-up: dose 100 mg/kg, route intravenous; conditions: mouse, in vivo, iv; procedure, shortened: as §1

SMILES: Cc1c(N2C[C@H](C3(N)CC3)C(F)(F)C2)c(F)c(N)c2c(=O)c(C(=O)O)cn([C@@H]3C[C@@H]3F)c12
- Toxicity [1]: Non-toxic
- MIC [2]: 0.2 µg/mL (≈ 0.44 µM)
- MIC [3]: ≤ 0.003 µg/mL
- Dead [4]: 1
- MIC [5]: ≤ 0.003 µg/mL
- MIC [6]: ≤ 0.003 µg/mL
- MIC [7]: ≤ 0.003 µg/mL
- Dead [8]: 2
- MIC [9]: ≤ 0.003 µg/mL
- MIC [10]: 0.013 µg/mL (≈ 0.0286 µM)
- MIC [11]: 0.013 µg/mL (≈ 0.0286 µM)
- MIC [12]: ≤ 0.003 µg/mL

SMILES: Cc1c(N2CC[C@@H](C3(N)CC3)C2)c(F)c(N)c2c(=O)c(C(=O)O)cn([C@@H]3C[C@@H]3F)c12
- MIC [2]: 0.1 µg/mL (≈ 0.239 µM)
- MIC [3]: ≤ 0.003 µg/mL
- Dead [4]: 0
- MIC [5]: ≤ 0.003 µg/mL
- MIC [6]: ≤ 0.003 µg/mL
- MIC [7]: ≤ 0.003 µg/mL
- Dead [8]: 2
- MIC [9]: ≤ 0.003 µg/mL
- solubility [13]: 39 µg/mL (≈ 93.2 µM)
- MIC [10]: 0.025 µg/mL (≈ 0.0597 µM)
- Toxicity [14]: Toxic
- MIC [11]: 0.013 µg/mL (≈ 0.0311 µM)
- MIC [12]: ≤ 0.003 µg/mL

SMILES: Cc1c(N2C[C@@H](F)[C@@H](C3(N)CC3)C2)c(F)c(N)c2c(=O)c(C(=O)O)cn([C@@H]3C[C@@H]3F)c12 [DQ-113]
- AUC at 6 h [15]: 36000 ng·h/mL
- half-life [16]: 1.3 h
- MIC50 [17]: 0.25 µg/mL (≈ 0.573 µM)
- MIC90 [17]: 0.25 µg/mL (≈ 0.573 µM)
- MIC [2]: 0.39 µg/mL (≈ 0.894 µM)
- half-life [18]: 1.3 h
- MIC [3]: ≤ 0.003 µg/mL
- concentration at 5 min [19]: 46200 ng/mL
- MIC50 [20]: ≤ 0.008 µg/mL
- MIC90 [20]: 0.015 µg/mL (≈ 0.0344 µM)
- concentration at 5 min [21]: 33700 ng/mL
- MIC [5]: ≤ 0.003 µg/mL
- Kp at 6 h [22]: 3.9
- MIC [6]: ≤ 0.003 µg/mL
- MIC [7]: ≤ 0.003 µg/mL
- Kp at 6 h [23]: 3.7
- MIC [9]: ≤ 0.003 µg/mL
- Kp at 6 h [24]: 4.1
- Ratio [25]: 1
- solubility [13]: 291 µg/mL (≈ 667 µM)
- half-life [26]: 1.1 h
- MIC [10]: 0.013 µg/mL (≈ 0.0298 µM)
- Toxicity [27]: Non-toxic
- half-life [28]: 0.9 h
- AUC at 6 h [29]: 34800 ng·h/mL
- Dead [30]: 0
- concentration at 5 min [31]: 22000 ng/mL
- AUC at 6 h [32]: 37900 ng·h/mL
- AUC at 6 h [33]: 9300 ng·h/mL
- MIC [11]: 0.025 µg/mL (≈ 0.0573 µM)
- MIC50 [34]: 0.25 µg/mL (≈ 0.573 µM)
- MIC90 [34]: 2 µg/mL (≈ 4.58 µM)
- concentration at 5 min [35]: 11100 ng/mL
- MIC50 [36]: 0.12 µg/mL (≈ 0.275 µM)
- MIC90 [36]: 0.5 µg/mL (≈ 1.15 µM)
- MIC [12]: ≤ 0.003 µg/mL

SMILES: Cc1c(N2CC[C@@H]([C@H](C)N)C2)c(F)c(N)c2c(=O)c(C(=O)O)cn([C@@H]3C[C@@H]3F)c12
- MIC [2]: 0.05 µg/mL (≈ 0.123 µM)
- MIC [3]: ≤ 0.003 µg/mL
- MIC [5]: ≤ 0.003 µg/mL
- MIC [6]: ≤ 0.003 µg/mL
- MIC [7]: ≤ 0.003 µg/mL
- Toxicity [37]: Toxic
- Dead [8]: 2
- MIC [9]: ≤ 0.003 µg/mL
- solubility [13]: 95 µg/mL (≈ 234 µM)
- Dead [38]: 1
- Dead [39]: 2
- MIC [10]: 0.025 µg/mL (≈ 0.0615 µM)
- MIC [11]: 0.025 µg/mL (≈ 0.0615 µM)
- MIC [12]: ≤ 0.003 µg/mL

Source: ChEMBL document CHEMBL1145781, “Synthesis and structure-activity relationships of 5-amino-6-fluoro-1-[(1R,2S)-2-fluorocyclopropan-1-yl]-8-methylquinolonecarboxylic acid antibacterials having fluorinated 7-[(3R)-3-(1-aminocyclopropan-1-yl)pyrrolidin-1-yl] substituents” (J Med Chem, 2003)
